From ChEMBL document CHEMBL4049460, “Trisubstituted Imidazoles with a Rigidized Hinge Binding Motif Act As Single Digit nM Inhibitors of Clinically Relevant EGFR L858R/T790M and L858R/T790M/C797S Mutants: An Example of Target Hopping” (J Med Chem, 2017)
Converted amounts (≈) assume the structure as drawn.

Tests used:
[1] = biological target: Mitogen-activated protein kinase 10 (Homo sapiens) (UniProt P53779); assay: Inhibition of recombinant full-length human JNK3 (M1 to R426 residues) expressed in Escherichia coli assessed as residual activity at 1 uM in presence of [33-gamma]-ATP after 60 mins by scintillation counting method relative to control
Sequence of Mitogen-activated protein kinase 10 (Homo sapiens) (P53779 whole entry, the tested form may be a part): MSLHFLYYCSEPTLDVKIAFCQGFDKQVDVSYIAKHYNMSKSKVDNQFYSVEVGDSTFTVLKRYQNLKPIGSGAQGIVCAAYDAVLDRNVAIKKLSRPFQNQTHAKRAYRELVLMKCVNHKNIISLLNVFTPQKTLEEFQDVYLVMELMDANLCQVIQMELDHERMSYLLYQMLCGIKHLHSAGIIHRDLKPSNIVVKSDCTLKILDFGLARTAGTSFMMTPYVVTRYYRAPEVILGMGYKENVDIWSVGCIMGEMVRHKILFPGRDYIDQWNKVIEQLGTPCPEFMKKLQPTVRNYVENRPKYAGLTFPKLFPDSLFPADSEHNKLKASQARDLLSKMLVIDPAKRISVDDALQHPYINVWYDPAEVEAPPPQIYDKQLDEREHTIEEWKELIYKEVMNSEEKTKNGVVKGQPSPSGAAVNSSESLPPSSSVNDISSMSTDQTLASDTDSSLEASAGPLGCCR

[2] = biological target: T1, Epidermal growth factor receptor (Homo sapiens, UniProt P00533, L858R); assay: Inhibition of recombinant human GST-tagged EGFR L858R mutant cytoplasmic domain expressed in baculovirus expression system preincubated for 20 mins followed by addition of [33P]-ATP measured after 2 hrs by filter-binding method; conditions: read-out: IC50
EGFR (wild-type) = EGFR (wild-type) (Homo sapiens, UniProt P00533); assay: (§1) Inhibition of recombinant wild-type human N-terminally GST-His6 tagged EGFR (H672 to A1210 residues) C-terminal fragment harboring 3C cleavage site expressed in Baculovirus infected Sf9 cells assessed as residual activity at 1 uM in presence of [33-gamma]-ATP after 60 mins by scintillation counting method relative to control; conditions: read-out: Activity
Homo sapiens [3] = organism: Homo sapiens; assay: Selectivity ratio of IC50 for p38alpha MAPK (unknown origin) to IC50 for recombinant human GST-tagged EGFR L858R/T790M double mutant cytoplasmic domain expressed in baculovirus expression system
Homo sapiens [4] = organism: Homo sapiens; assay: as §1, with “recombinant” for “recombinant wild-type”, “EGFR del 747-749/A750P mutant” for “EGFR”
[5] = biological target: Tyrosine-protein kinase Tec (Homo sapiens) (UniProt P42680); assay: Inhibition of TEC (unknown origin) assessed as residual activity at 1 uM in presence of [33-gamma]-ATP after 60 mins by scintillation counting method relative to control
Sequence of Tyrosine-protein kinase Tec (Homo sapiens) (P42680 whole entry, canonical isoform): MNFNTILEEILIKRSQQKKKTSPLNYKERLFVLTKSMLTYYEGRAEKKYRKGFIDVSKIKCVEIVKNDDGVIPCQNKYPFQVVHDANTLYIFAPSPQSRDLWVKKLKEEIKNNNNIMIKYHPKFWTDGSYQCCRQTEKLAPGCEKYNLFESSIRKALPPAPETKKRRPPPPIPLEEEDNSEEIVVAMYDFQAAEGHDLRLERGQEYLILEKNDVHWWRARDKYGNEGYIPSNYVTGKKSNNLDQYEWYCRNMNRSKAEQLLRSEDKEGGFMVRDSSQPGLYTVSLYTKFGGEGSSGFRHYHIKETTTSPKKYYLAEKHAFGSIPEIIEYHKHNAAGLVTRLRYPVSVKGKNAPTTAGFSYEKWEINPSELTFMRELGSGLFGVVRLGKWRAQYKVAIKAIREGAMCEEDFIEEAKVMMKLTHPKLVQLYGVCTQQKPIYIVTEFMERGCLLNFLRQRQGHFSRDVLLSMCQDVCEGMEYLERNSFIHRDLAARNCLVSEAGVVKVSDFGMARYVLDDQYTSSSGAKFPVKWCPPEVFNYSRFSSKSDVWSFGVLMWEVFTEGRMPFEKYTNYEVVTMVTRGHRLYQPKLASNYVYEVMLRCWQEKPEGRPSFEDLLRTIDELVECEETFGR

[6] = biological target: Casein kinase I isoform delta (Homo sapiens) (UniProt P48730); assay: Inhibition of CK1 delta (unknown origin) assessed as residual activity at 1 uM in presence of [33-gamma]-ATP after 60 mins by scintillation counting method relative to control
Sequence of Casein kinase I isoform delta (Homo sapiens) (P48730 whole entry, looked up, canonical isoform): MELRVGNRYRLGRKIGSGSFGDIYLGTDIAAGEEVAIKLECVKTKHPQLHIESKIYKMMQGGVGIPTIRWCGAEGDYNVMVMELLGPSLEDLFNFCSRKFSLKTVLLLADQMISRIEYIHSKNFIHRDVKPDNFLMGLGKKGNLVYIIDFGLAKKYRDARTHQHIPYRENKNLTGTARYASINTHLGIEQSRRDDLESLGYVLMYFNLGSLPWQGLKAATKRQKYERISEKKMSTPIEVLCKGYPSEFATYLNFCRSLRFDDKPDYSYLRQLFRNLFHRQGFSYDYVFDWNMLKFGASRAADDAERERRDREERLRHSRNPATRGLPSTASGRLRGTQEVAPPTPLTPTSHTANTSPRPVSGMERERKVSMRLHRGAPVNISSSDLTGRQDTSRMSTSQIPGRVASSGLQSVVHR

[7] = Solubility of the compound at pH 7.5 by UV-HPLC analysis; assay type: physicochemical; conditions: buffer, read-out: solubility
Procedure, shortened: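 Solubility measured in the kinase assay buffer (pH 7.5); concentration determined by HPLC with UV detection.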

Homo sapiens [8] = organism: Homo sapiens; assay: as §1, with “recombinant” for “recombinant wild-type”, “EGFR del 752-759 mutant” for “EGFR”
[9] = biological target: Mitogen-activated protein kinase kinase kinase kinase 5 (Homo sapiens) (UniProt Q9Y4K4); assay: Inhibition of MAP4K5 (unknown origin) assessed as residual activity at 1 uM in presence of [33-gamma]-ATP after 60 mins by scintillation counting method relative to control
Sequence of Mitogen-activated protein kinase kinase kinase kinase 5 (Homo sapiens) (Q9Y4K4 whole entry, looked up): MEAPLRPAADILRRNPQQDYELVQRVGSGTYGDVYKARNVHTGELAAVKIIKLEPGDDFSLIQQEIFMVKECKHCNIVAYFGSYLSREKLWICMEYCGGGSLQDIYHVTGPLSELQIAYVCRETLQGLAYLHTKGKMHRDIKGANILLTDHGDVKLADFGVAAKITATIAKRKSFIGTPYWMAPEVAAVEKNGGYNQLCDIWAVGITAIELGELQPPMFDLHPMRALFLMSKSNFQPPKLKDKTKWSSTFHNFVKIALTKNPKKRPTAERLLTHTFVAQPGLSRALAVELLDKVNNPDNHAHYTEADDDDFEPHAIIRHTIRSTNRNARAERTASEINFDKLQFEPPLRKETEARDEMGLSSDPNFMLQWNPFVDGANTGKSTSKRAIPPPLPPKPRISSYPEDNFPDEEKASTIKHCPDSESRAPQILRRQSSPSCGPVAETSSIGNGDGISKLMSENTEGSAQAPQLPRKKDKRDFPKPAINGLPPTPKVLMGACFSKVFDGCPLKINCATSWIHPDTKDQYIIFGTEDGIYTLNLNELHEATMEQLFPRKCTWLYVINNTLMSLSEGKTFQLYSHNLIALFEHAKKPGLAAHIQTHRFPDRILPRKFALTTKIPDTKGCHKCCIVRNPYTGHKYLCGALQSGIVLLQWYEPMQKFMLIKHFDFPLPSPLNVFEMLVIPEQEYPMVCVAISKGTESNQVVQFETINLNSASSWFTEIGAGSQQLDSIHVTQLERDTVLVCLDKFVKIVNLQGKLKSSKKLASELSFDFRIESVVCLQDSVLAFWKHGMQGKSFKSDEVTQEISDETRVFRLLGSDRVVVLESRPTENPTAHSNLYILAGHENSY

[10] = Drug metabolism in human liver microsomes assessed as parent compound remaining at 100 uM after 4 hrs in presence of NADPH regenerating system by LC-MS analysis; assay type: ADME, microsome; conditions: read-out: Stability
[11] = biological target: T2, Epidermal growth factor receptor (Homo sapiens, UniProt P00533); assay: Ratio of Kd for wild-type human EGFR (669 to 1011 residues) after 1 hr to Kd for wild-type human EGFR (669 to 1011 residues) after 6 hrs; assay type: ADME
Procedure, shortened: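 Kd from competition with an immobilized active-site-directed ligand […]. Ratio compares 1 h compound–kinase equilibration against an arm with 6 h overall equilibration.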

[12] = biological target: Tyrosine-protein kinase BTK (Homo sapiens) (UniProt Q06187); assay: Inhibition of recombinant full-length human N-terminally GST-HIS6 tagged BTK (M1 to S659 residues) harboring 3C-cleavage site expressed in Baculovirus infected Sf9 cells assessed as residual activity at 1 uM in presence of [33-gamma]-ATP after 60 mins by scintillation counting method relative to control
Sequence of Tyrosine-protein kinase BTK (Homo sapiens) (Q06187 whole entry, the tested form may be a part): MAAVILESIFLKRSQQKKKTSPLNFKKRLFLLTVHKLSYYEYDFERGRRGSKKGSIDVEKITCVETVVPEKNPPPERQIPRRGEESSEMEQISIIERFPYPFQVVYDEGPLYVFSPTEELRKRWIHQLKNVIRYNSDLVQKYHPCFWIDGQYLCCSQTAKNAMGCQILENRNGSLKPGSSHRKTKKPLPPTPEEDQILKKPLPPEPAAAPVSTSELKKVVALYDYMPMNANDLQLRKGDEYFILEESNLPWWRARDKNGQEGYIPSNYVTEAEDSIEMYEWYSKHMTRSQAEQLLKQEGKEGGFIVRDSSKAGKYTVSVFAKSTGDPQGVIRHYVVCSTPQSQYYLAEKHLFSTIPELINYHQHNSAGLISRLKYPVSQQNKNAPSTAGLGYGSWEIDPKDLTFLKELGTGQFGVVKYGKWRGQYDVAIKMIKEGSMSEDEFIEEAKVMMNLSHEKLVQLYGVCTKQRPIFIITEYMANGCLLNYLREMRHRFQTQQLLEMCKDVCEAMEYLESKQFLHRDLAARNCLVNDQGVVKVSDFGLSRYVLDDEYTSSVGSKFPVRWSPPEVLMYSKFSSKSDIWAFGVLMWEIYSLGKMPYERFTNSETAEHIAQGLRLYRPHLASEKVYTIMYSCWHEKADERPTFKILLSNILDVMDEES

[13] = test system: Epidermal growth factor receptor (Homo sapiens), P00533 [T790M]; assay: as §1, with “recombinant” for “recombinant wild-type”, “EGFR T790M mutant” for “EGFR”
[14] = biological target: Epidermal growth factor receptor (Homo sapiens, UniProt P00533, L858R/T790M); assay: Binding affinity to human EGFR L858R/T790M double mutant (669 to 1011 residues) expressed in mammalian system preincubated for 1 hr followed by 30 fold dilution measured after 5 hrs
Procedure, shortened: (§2)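 Competition binding against an immobilized active-site-directed ligand; Kd read out. Compound and kinase combined and equilibrated 1 h, then diluted 30-fold in reaction buffer and equilibrated a further 5 h (study arm B).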

[15] = biological target: Tyrosine-protein kinase TXK (Homo sapiens) (UniProt P42681); assay: Inhibition of TXK (unknown origin) assessed as residual activity at 1 uM in presence of [33-gamma]-ATP after 60 mins by scintillation counting method relative to control
Sequence of Tyrosine-protein kinase TXK (Homo sapiens) (P42681 whole entry): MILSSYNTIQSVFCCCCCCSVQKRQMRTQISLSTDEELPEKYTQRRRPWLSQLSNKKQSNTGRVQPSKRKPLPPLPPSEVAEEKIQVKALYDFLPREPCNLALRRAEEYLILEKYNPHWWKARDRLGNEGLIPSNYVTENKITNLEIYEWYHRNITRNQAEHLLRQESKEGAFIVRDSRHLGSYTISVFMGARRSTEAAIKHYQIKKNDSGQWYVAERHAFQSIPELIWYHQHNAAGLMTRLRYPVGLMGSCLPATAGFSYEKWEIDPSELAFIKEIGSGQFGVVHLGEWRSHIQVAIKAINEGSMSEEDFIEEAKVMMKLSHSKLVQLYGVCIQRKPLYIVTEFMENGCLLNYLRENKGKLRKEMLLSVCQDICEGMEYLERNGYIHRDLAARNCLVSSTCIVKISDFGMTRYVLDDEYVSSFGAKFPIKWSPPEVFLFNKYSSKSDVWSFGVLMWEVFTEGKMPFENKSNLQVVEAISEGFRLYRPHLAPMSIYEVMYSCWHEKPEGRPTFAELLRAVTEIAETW

[16] = biological target: Serine/threonine-protein kinase 25 (Homo sapiens) (UniProt O00506); assay: Inhibition of STK25 (unknown origin) assessed as residual activity at 1 uM in presence of [33-gamma]-ATP after 60 mins by scintillation counting method relative to control
Sequence of Serine/threonine-protein kinase 25 (Homo sapiens) (O00506 whole entry, looked up, the tested form may be a part): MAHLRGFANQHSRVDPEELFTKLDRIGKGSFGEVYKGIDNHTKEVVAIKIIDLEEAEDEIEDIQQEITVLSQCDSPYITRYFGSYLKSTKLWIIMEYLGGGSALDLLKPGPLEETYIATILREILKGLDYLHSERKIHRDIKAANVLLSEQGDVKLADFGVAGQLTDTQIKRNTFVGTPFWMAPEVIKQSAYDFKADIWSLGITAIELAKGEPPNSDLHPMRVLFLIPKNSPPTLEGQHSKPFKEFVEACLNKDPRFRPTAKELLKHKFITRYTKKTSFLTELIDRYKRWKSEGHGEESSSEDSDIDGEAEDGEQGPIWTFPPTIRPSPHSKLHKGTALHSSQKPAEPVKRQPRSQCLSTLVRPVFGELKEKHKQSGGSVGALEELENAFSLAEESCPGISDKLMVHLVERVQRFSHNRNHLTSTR

[17] = biological target: T2, Epidermal growth factor receptor; assay: Binding affinity to wild-type human EGFR (669 to 1011 residues) expressed in bacterial system preincubated for 1 hr followed by 30 fold dilution measured after 5 hrs; assay type: ADME; procedure, shortened: as §2
[18] = biological target: Receptor tyrosine-protein kinase erbB-4 (Homo sapiens) (UniProt Q15303); assay: as §1, with “recombinant” for “recombinant wild-type”, “ERBB4 (R676” for “EGFR (H672”, “V1307” for “A1210”, “thrombin” for “3C”
[19] = biological target: T1, Epidermal growth factor receptor; assay: Binding affinity to human EGFR L858R mutant (669 to 1011 residues) expressed in bacterial system preincubated for 1 hr followed by 30 fold dilution measured after 5 hrs
Procedure, shortened: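 Competition binding: compound's ability to displace an immobilized, active-site-directed ligand from the kinase, reported as Kd. Compound and kinase were equilibrated 1 h, diluted 30-fold in reaction buffer, then equilibrated a further 5 h before read-out.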

[20] = biological target: Cytoplasmic tyrosine-protein kinase BMX (Homo sapiens) (UniProt P51813); assay: Inhibition of BMX (unknown origin) assessed as residual activity at 1 uM in presence of [33-gamma]-ATP after 60 mins by scintillation counting method relative to control
Sequence of Cytoplasmic tyrosine-protein kinase BMX (Homo sapiens) (P51813 whole entry): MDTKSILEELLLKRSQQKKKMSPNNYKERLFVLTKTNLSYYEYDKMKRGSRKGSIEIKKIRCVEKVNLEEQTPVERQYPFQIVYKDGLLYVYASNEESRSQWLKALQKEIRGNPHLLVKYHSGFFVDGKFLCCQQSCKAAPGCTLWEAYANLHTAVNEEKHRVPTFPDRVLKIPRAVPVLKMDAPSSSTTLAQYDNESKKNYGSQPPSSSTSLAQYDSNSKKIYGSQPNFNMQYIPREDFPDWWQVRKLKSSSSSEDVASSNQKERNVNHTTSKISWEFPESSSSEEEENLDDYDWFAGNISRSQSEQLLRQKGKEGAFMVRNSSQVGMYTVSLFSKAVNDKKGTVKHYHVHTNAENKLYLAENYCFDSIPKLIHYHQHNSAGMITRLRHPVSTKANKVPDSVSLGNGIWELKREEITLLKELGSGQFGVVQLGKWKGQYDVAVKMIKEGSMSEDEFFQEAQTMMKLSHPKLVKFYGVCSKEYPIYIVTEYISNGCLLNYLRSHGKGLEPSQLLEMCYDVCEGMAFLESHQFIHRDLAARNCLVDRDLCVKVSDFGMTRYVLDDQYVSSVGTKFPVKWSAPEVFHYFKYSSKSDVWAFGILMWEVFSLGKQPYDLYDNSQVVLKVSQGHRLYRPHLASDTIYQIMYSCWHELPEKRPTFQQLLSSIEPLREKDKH

[21] = test system: Epidermal growth factor receptor (Homo sapiens), P00533 [G719S]; assay: as §1, with “recombinant” for “recombinant wild-type”, “EGFR G719S mutant” for “EGFR”

C=CC(=O)Nc1cccc(-c2c[nH]c3nccc(-c4[nH]c(CCCO)nc4-c4ccc(F)cc4)c23)c1
Activity [1]: 34% | IC50 [2]: < 0.3 nM | activity at 1 h, 1 µM (EGFR (wild-type)): 5% | Ratio IC50 (Homo sapiens [3]): 140 | Activity (Homo sapiens [4]): 6% | Activity [5]: 33% | Activity [6]: 47% | solubility [7]: 299 µg/mL (≈ 621 µM) | Activity (Homo sapiens [8]): 6% | Activity [9]: 2% | remaining at 4 h, 100 µM [10]: 87% | Ratio [11]: 3 to 5 | Activity [12]: 17% | Activity [13]: 12% | Kd [14]: 14 nM | Activity [15]: 3% | Activity [16]: 49% | Kd [17]: 3.4 nM | Activity [18]: 4% | Kd [19]: 1.8 nM | Activity [20]: 17% | Activity [21]: 22%
